# Test results from paper PMC10240386 (Cell chemical biology, 2023).
# Columns and labels:
# [1] = target: Pf20S β5 (Plasmodium falciparum, UniProt A0A5K1K7U1+Q8IJT1); experiment: biochemical; type: biochemical
# [2] = target: human i-20S β5i (Homo sapiens, UniProt P20618+P28062); experiment: Proteasome IC50 determination, human i-20S β5i; type: biochemical
# Procedure, shortened: (§1)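 Human i-20S (0.4 nM) assayed in 20 mM HEPES, 0.5 mM EDTA, 0.1 mg/mL BSA, pH 7.5, with 0.02% SDS and 15 µM Ac-ANW-AMC. Pf20S (1 nM) assayed in 50 mM Tris, 5 mM MgCl2, 1 mM DTT, pH 7.4, with 12 nM PA28α, 0.5 µM WLW-VS and 25 µM suc-LLVY-AMC. Test compound given as a 3-fold series, 100–0.0017 µM final. AMC read at 360/460 nm for 1–2 h; velocities fitted to a dose-response equation. Run in duplicate or triplicate.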
# [3] = target: human c-20S β5c (Homo sapiens, UniProt P20618+P28074); experiment: Proteasome IC50 determination, human c-20S β5c; type: biochemical
# Procedure, shortened: as §1, with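 “c-20S (0.2” for “i-20S (0.4”, “25” for “15”, “suc-LLVY-AMC.” for “Ac-ANW-AMC.”, “h; linear” for “h;”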
# [4] = system: Pf Dd2^WT; experiment: Parasite growth inhibition assay, erythrocytic stage; type: cell-based, Plasmodium falciparum
# [5] = system: Dd2β6^A117D; experiment: as above; type: cell-based, Plasmodium falciparum
# [6] = system: Dd2β5^A49S; experiment: as above; type: cell-based, Plasmodium falciparum
# [7] = system: HepG2 cells; experiment: HepG2 cell viability assay; type: cell-based; details: Homo sapiens, HepG2, 72 h, read-out: HepG2
# [8] = system: P. berghei ANKA lux; experiment: In vivo efficacy in mice infected with P. berghei ANKA lux; parameters: species or system Swiss Webster mice
# [9] = system: P. berghei G2025^R551T (K13^R551T); experiment: Modified Peters' 4-day suppressive test for recrudescence, ART-resistant strain; type: in vivo, Swiss Webster mice; details: ART 50 mg/kg, ATZ4 100 mg/kg i.p. day 0 to day 2
# [10] = system: DHA-resistant clones DR1, DR2, DR4 derived from Dd2; experiment: Standard 72-h in vitro assay on DHA-resistant clones; type: cell-based, Plasmodium falciparum; details: standard 72-h assay
# [11] = system: Pf20S β5 in lysate of Dd2^WT; experiment: Blocking of MV151 labeling in parasite lysate; type: binding, Plasmodium falciparum; details: 1 h preincubation of Dd2^WT lysate
# Procedure, shortened: (§2)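 Dd2 wild-type or mutant parasite pellets lysed on ice for 1 h in 50 mM Tris-HCl, 5 mM MgCl2, 1 mM DTT, pH 7.4, then centrifuged; protein quantified by BCA. 5–10 µg of lysate protein preincubated with test compound for 1 h at 37°C. MV151 added at 2 µM final for a further 1 h at 37°C, protected from light. Run on 12% Bis-Tris SDS-PAGE and scanned at Cy3/TAMRA (λex 532, λem 560 nm).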
# [12] = system: Pf20Sβ6^A117D; experiment: Blocking of MV151 labeling in parasite lysate; type: binding, Plasmodium falciparum; details: 1 h preincubation of Dd2β6^A117D lysate
# Procedure, shortened: as §2
# [13] = system: Pf20Sβ5^A49S; experiment: Blocking of MV151 labeling in parasite lysate; type: binding, Plasmodium falciparum; details: 1 h preincubation of Dd2β5^A49S lysate
# Procedure, shortened: as §2
# [14] = system: intracellular Pf20S β5 with the β6^A117D mutation; experiment: Intraparasitic hybrid activation and proteasome inhibition assay; type: cell-based, Plasmodium falciparum; details: ATZ4 700 nM, Dd2β6^A117D parasites, compared with WT
# Procedure, shortened: (§3)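 Dd2 wild-type and mutant lines grown synchronized to 5–8% parasitemia. Early-trophozoite infected erythrocytes pulsed 6 h with test compound (700 or 800 nM) or DMSO, then washed four times in complete medium. Parasites released with saponin, washed in cold PBS and lysed in 20 mM Tris-HCl, 5 mM MgCl2, 1 mM DTT, pH 7.4. Equal lysate amounts labeled with 2 µM MV151 for 1 h at 37°C, separated by SDS-PAGE and scanned on the TAMRA channel.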
# [15] = system: intracellular Pf20S β5 with the β5^A49S mutation; experiment: as above; type: cell-based, Plasmodium falciparum; details: ATZ4 700 nM, Dd2β5^A49S parasites, compared with WT
# Procedure, shortened: as §3
# [16] = system: Dd2β6^A117DK13^R539T; experiment: Parasite growth inhibition, dual resistant strain; type: cell-based, Plasmodium falciparum
structure (smiles),measurement,setting,value
"C[C@H]1[C@@H](CC(=O)NCCCC(=O)N[C@@H](CC(=O)NC(C)(C)C)C(=O)NCCNC(=O)c2cc(-c3ccccc3F)ccc2F)O[C@@H]2O[C@@]3(C)CC[C@H]4[C@H](C)CC[C@@H]1[C@@]24OO3 [ATZ4, (S)-N4-(tert-butyl)-N1-(2-(2′,4-difluoro-[1,1′-biphenyl]-3-carboxamido)ethyl)-2-(4-(2-((3R,5aS,6R,8aS,9R,10R,12R,12aR)-3,6,9-trimethyldecahydro-12H-3,12-epoxy[1,2]dioxepino[4,3-i]isochromen-10-yl)acetamido)butanamido)succinamide]",IC50,[1],4.3 ± 0.9 nM
same,activity against Pf20S,[1]; Pf20S β5,potency comparable with that of PI01
same,IC50,[2],200 ± 57 nM
same,IC50,[3],890 ± 140 nM
same,times more potent than ART1 against Dd2,[4]; EC50 ratio,10 times
same,EC50,"[4]; Plasmodium falciparum, DD2, Erythrocyte, 72 h, read-out: EC50 Pf Dd2^WT",4.3 ± 1.3 nM
same,fold improvement over PI01 against Dd2β6^A117D,[5],≥ 5 fold
same,"fold more resistant / reduced potency, Dd2β6^A117D versus parental Dd2",[5]; EC50 ratio,≤ 2.9 fold
same,EC50,"[5]; Plasmodium falciparum, 72 h, read-out: EC50 Dd2β6^A117D",6.7 ± 2.2 nM
same,fold improvement over PI01 against Dd2β5^A49S,[6],> 100 fold
same,"fold more resistant / reduced potency, Dd2β5^A49S versus parental Dd2",[6]; EC50 ratio,≤ 3.6 fold
same,EC50,"[6]; Plasmodium falciparum, 72 h, read-out: EC50 Dd2β5^A49S",5.9 ± 1.9 nM
same,EC50,[7],9400 nM
same,effect on parasite load,"[8]; 10 mg/kg i.p. once daily day 3 to day 6, luminescence on day 7",no detectable effect
same,decrease in parasite load,"[8]; 25 mg/kg i.p. once daily day 3 to day 6, luminescence on day 7",1.2 log10
same,decrease in parasite load,"[8]; 50 mg/kg i.p. once daily day 3 to day 6, luminescence on day 7, to below the limit of detection",> 3 log10
same,mice with positive blood smear on day 6,[9],0%
same,mice with positive blood smear on day 8,[9],0%
same,mice with positive blood smear on day 10,[9],60%
same,susceptibility of DHA-resistant clones compared with WT Dd2,[10],equally susceptible
same,blocking of MV151 labeling of β5,[11],dose dependently blocked labeling of β5
same,blocking of MV151 labeling of β5,[12],prevented PI01 and ATZ4 from inhibiting
same,blocking of MV151 labeling of β5,[13],prevented PI01 and ATZ4 from inhibiting
same,inhibition of Pf20S β5 labeling by MV151 after 6 h pulse and washing,[14],similarly effective
same,inhibition of Pf20S β5 labeling by MV151 after 6 h pulse and washing,[15],similarly effective
same,"potency across Dd2, Dd2β6^A117D, Dd2K13^R539T and Dd2β6^A117DK13^R539T",[16],equipotent
